# Sampled rows, rich in hits. Any-hit rate of the full collection: about 0.77%.
# S1P3 antagonist: S1P3 receptor antagonists, primary screen, cell-based. CHO S1P3 NFAT-BLA reporter, FRET fluorescence, antagonist mode. inhibition, % at 4.98 µM. 170,000 compounds, 0.27% hits;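 active = inhibition above the plate cutoff, the mean inhibition of test wells on that plate plus 3 SD, cut at about 28% in these data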;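 note: cells challenged with S1P at its EC80 of 0.8 µM; blue over green emission ratio from cleaved BLA substrate after 4 h stimulation; 0% = S1P-stimulated wells and 100% = unstimulated DMSO-only wells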
# S1P4 ag: S1P4 receptor agonists, primary screen, cell-based | Sphingosine 1-phosphate receptor 4 (Homo sapiens), O95977 | S1P4-expressing cell line, agonist reporter assay | activation, % at 4.98 µM | 220,000 compounds, 0.35% hits | AID 1509, 2009; in the data active = activation above about 11%;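 note: 0% = DMSO vehicle and 100% = reference agonist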
# S1P4 antagonist: S1P4 receptor antagonists, primary screen, cell-based; S1P4-expressing cells, antagonist mode, reporter read-out; 220,000 compounds, 0.26% hits; Sphingosine 1-phosphate receptor 4 (Homo sapiens), O95977; inhibition, % at 4.98 µM; in the data active = inhibition above about 29%;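 note: 0% = wells stimulated with agonist and 100% = vehicle wells without agonist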
# Calb biofilm kill: clotrimazole potentiators killing C. albicans biofilm, primary screen, 4-compound mixtures; AID 1242, 2008; 120,000 compounds, 0.02% hits; inhibition, % at 7.6 µM; C. albicans biofilm persisters + clotrimazole, fluorescence viability; primary screen in compound mixtures of four per well;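 note: compounds exposed to preformed 24 h biofilms for 48 h; 0% = untreated biofilm control and 100% = clotrimazole plus chlorhexidine kill blank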
#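 Test system: C. albicans biofilms. Buffer or medium: RPMI/MOPS medium, pH 7.0. Timing: 48 h compound exposure at 37 °C. Technique: Alamar Blue fluorescence. Evaluation: percent inhibition of biofilm viability.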
# Pf gametocyte: late stage P. falciparum gametocyte viability inhibitors, primary screen, ATP luminescence, HTS | P. falciparum stage V gametocytes, 24 h | inhibition, % at 10.9 µM | 150,000 compounds, 0.065% hits;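 active = inhibition above the mean plus 3 SD of compounds within the control limits, set per campaign, cut at about 38% in these data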;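 note: 0% = DMSO wells and 100% = medium only without gametocytes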
# S1P4 antag conf: S1P4 receptor antagonists, human, confirmation, cell-based | AID 1524, 2009 | 520 compounds, 71% hits | S1P4-expressing cell line, antagonist mode, reporter read-out | inhibition, % at 4.98 µM | shares compounds with S1P4 antagonist; in the data active = inhibition above about 30%
# S1P1 antagonist: S1P1 receptor antagonists, human, counter-screen for S1P4 antagonist project, cell-based; shares compounds with S1P4 antagonist; inhibition, % at 4.98 µM; 520 compounds, 37% hits; cell-based S1P1 antagonist counterscreen, inhibition; AID 1564, 2009; in the data active = inhibition above about 40%;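 note: receptor stimulated with S1P near its EC80; 0% = agonist stimulated wells and 100% = vehicle only wells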
# Target sequence (P21453 whole entry, looked up): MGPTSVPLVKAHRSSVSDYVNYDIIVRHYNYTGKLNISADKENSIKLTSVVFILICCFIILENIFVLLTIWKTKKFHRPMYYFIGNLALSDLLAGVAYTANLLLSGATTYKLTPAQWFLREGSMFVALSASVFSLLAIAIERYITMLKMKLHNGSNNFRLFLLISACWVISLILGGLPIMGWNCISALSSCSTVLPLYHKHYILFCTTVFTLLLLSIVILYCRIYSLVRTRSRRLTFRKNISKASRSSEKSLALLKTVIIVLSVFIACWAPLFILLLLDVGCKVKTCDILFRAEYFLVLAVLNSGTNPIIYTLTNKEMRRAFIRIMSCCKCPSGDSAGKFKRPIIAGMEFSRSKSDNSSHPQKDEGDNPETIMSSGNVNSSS
# Active calls of the source: *; . = no result given.
SMILES,S1P3 antagonist,S1P4 ag,S1P4 antagonist,Calb biofilm kill,Pf gametocyte,S1P4 antag conf,S1P1 antagonist
O=C(CCc1ccccc1)NNC(=O)Cc1ccccc1,-6.5,-2.4,-3.4,3.1,15.4,.,.
Cc1ccccc1C1=NC(C(F)(F)F)(C(F)(F)F)c2c(n(C)c(=O)n(C)c2=O)N1,-1.4,-0.2,-18.8,14.3,-2.7,.,.
Cc1cc(C)c([N+](=O)[O-])cc1NCC(=O)N1CCN(c2ccccc2)CC1,6.5,-0.7,37.9*,10.1,3.8,-4.6,-8.7
c1ccc(-n2nnnc2Cc2nnnn2-c2ccccc2)cc1,-14.9,-0.8,-20.4,9.7,-0.1,.,.
S=C(Nc1ccc(Cc2ccncc2)cc1)Nc1cccc(Cl)c1,1.7,1.4,-17.6,10.9,8.3,.,.
COc1ccc(N=C2C(=Nc3ccc(OC)cc3)N(c3ccc(OC)cc3)C(=S)N2C)cc1,.,-2.5,34.6*,.,.,38.4*,29.7
Cc1nc2sc(C(c3ccccc3)N3CCN(C)CC3)c(O)n2n1 (stereo not given),3.0,.,.,5.8,.,.,.
Cc1cc(Cl)n2c(nc3cc(F)c(F)cc32)c1C#N,-10.3,3.1,31.0*,18.6,.,111.8*,80.7*
Nc1cc(Cl)nnc1Cl,2.9,2.1,3.6,18.5,.,.,.
O=C(N/C(=C\c1ccc(Br)cc1)C(=O)N1CCCC1)c1cccs1,-22.3,-0.8,5.9,10.3,.,.,.
COc1ccc(N2CCN(C(=O)[C@H](Cc3c[nH]c4ccccc34)NC(C)=O)CC2)cc1,-19.1,0.0,-1.3,5.9,12.9,.,.
Cc1cccc(NC(=O)C2CCCN(C(=O)NC3CCCCC3)C2)c1C (stereo not given),2.2,0.2,35.8*,.,-3.1,-16.0,-9.7
Cc1ccccc1OCCN1C(=O)NC2(CCc3ccccc32)C1=O (stereo not given),-3.8,-0.5,35.9*,.,-19.8,0.8,-11.4
Cc1ccc(C)c(NC(=O)CN(C)C(=O)/C=C/c2ccco2)c1,-15.7,1.0,-13.8,10.3,.,.,.
O=C1NC2(CCc3ccccc32)C(=O)N1CCOc1ccc(Cl)cc1 (stereo not given),.,0.3,13.4,.,.,.,.
N=C1SCC(=O)N1c1ncc(Cc2ccccc2Cl)s1,-3.6,1.1,48.2*,10.6,-20.5,94.0*,98.1*
O=S(=O)(c1ccc(Cl)cc1)c1snnc1-c1ccccc1,.,-2.1,35.8*,.,.,72.3*,8.3
COc1ccc(C(=O)NNC2=NCCCCC2)cc1,0.9,0.4,-8.9,12.7,-5.9,.,.
CCC/C(C(=O)NCCO)=C1/c2ccccc2C(=O)N1c1ccccc1,.,.,.,.,-36.9,.,.
O=C(/C=C/c1c(F)cccc1Cl)c1ccc(O)cc1,1.2,-0.7,41.6*,28.6,-5.8,62.1*,16.9
CCOc1ccc(CCN2C(=O)c3ccc(C(=O)O)cc3C2=O)cc1OCC,.,.,.,.,6.8,.,.
CN(C)/C=C/C(=O)C(F)(F)F,-8.6,2.4,1.9,14.9,-25.9,.,.
O=C(Nn1c(-c2ccncc2)nc2ccccc2c1=O)c1ccc([N+](=O)[O-])cc1Cl,0.1,-0.6,-4.7,12.7,.,.,.
N=C(N)N1CCN(Cc2ccccc2)CC1,-13.6,-1.5,5.6,8.6,.,.,.
Cc1c(C)n(C)c2ccc(C(=O)Nc3cccc4ccccc34)cc12,.,-3.4,44.3*,.,-8.6,46.3*,12.0
SMILES,S1P3 antagonist,S1P4 ag,S1P4 antagonist,Calb biofilm kill,Pf gametocyte,S1P4 antag conf,S1P1 antagonist
O=C(CO/N=C/c1ccccc1OC(F)F)NC1CCCCC1,1.2,0.2,-26.2,18.9,23.1,.,.
COc1ccc([N+](=O)[O-])c(S(=O)(=O)c2ccc(Cl)cc2)n1,-7.3,-1.4,92.8*,19.6,-13.7,116.9*,103.6*
COc1cc(NC(=O)Cn2ncc(Cl)c(Cl)c2=O)c(C)cc1[N+](=O)[O-],-14.8,10.4,93.2*,-2.5,0.2,118.7*,40.2*
CC(=O)Nc1cccc(C(=O)/C=C/c2ccc(F)cc2)c1,-0.8,-1.3,46.1*,15.9,.,71.9*,23.4
O=C(O)c1cccc(-c2ccc(/C=N/Nc3ccc([N+](=O)[O-])cc3)o2)c1,13.9,-0.5,20.1,14.2,-14.2,.,.
Cc1ccc2c(c1)C1CN(C)CCC1N2Sc1ccccc1[N+](=O)[O-] (stereo not given),5.3,-1.1,12.2,6.7,-1.8,.,.
CCOC(=O)COc1ccc(C(=O)Nc2cccc(Cl)c2C)cc1,-0.9,1.3,32.5*,4.3,-28.2,0.7,-2.8
Cc1[nH]c2ccccc2c1/C=N/Nc1nc2ccccc2[nH]1,22.8,1.2,49.8*,19.5,-18.9,56.8*,26.8
COc1ccc(NC(=O)COc2ccccc2)cc1NC(=O)c1ccco1,.,.,.,.,-3.1,.,.
O=C(O)CCC(=O)NC1CCCCC1NC(=O)CCC(=O)O (stereo not given),17.7,0.5,5.5,.,.,.,.
Cn1cc([C@@H]2C[C@H]3CN(C4CCCC4)C(=O)[C@]34CCCN24)c(-c2ccccc2)n1,3.6,0.8,-11.5,4.1,-15.4,.,.
Cc1cc(NC(=O)c2ccccc2-c2ccccc2)ccc1Br,-0.9,-0.9,37.0*,4.2,.,31.6*,13.8
COc1cc(NC(=O)CN2C(=O)COc3ccccc32)cc(OC)c1,.,.,.,.,-12.6,.,.
CCOC(=O)c1cnc2c(ccc3ccccc32)c1N,.,.,.,.,7.5,.,.
CCOc1ccc(S(=O)(=O)NCc2ccc3c(c2)OCO3)cc1NC(C)=O,.,.,.,.,1.9,.,.
COC(=O)c1ccc([C@H](NC(=O)c2ccco2)[C@]2(C)C[C@H]2C2CCCCC2)cc1,.,.,.,.,-14.7,.,.
O=C(OCn1ncc(Br)c(Br)c1=O)c1ccccc1Cl,.,-1.0,48.4*,.,.,114.6*,29.5
O=C(Nc1ccc(F)cc1F)c1c(C(F)(F)F)ccnc1Oc1cccc(C(F)(F)F)c1,19.4,-1.0,10.7,7.4,-13.6,.,.
O=C(CCSc1ccccc1)NC1CCCCCC1,0.5,-0.3,43.3*,4.4,0.7,3.1,26.4
Cn1c2c(c(=O)n(C)c1=O)C(C(F)(F)F)(C(F)(F)F)N=C(c1ccc(Cl)cc1)N2,.,0.8,51.4*,.,.,21.4,-19.2
O=C(Nc1cccc(S(=O)(=O)Nc2ccc(Cl)cc2)c1)c1ccc(Cl)nc1,1.5,-1.0,-39.4,-5.5,-7.0,.,.
CC1(C)C[C@@H](O)CC2(C1)C[C@]1(C)CC(O)[C@H]2C(C)(C)C1 (stereo not given in full),.,.,.,.,-14.8,.,.
CN(C(=O)COC(=O)c1nc(Cl)c(Cl)c(Cl)c1Cl)C1CCS(=O)(=O)C1 (stereo not given),2.2,1.0,39.5*,-0.6,-8.6,73.8*,8.9

# High-throughput results from PubChem.
